Assay results collected from several papers.
Target: Glycogen synthase kinase-3 beta (GSK3B, Homo sapiens, UniProt P49841)
Action: inhibitor

Cc1nc(-c2ccc(OCC(C)C)c(C#N)c2)sc1C(=O)O has an inhibition of 66.9% (enzyme activity; ADP detection; 100 µM).
With CSc1nc(C)c(-c2ccnc(Nc3ccc(N4CCOCC4)cc3)c2)[nH]1 the inhibition was 5.7% (enzyme activity; 10 µM).
The inhibition of CCN(CC)CCNC(=O)c1c(C)[nH]c(/C=C2\C(=O)Nc3ccc(F)cc32)c1C is reported as 3% (enzyme activity; 10 µM).
With COc1cccc2c(NCc3ccccc3)nc(-n3c(N)nc4ccccc43)nc12 the inhibition was 1% (target engagement in cells; chemoproteomics; 20 mM).
With CN(C)C1CCN(CC#Cc2nn(C3CCCC3)c3nc(NCc4ccccc4)ncc23)C1 (stereo not shown) the inhibition was -4% (enzyme activity; FRET; 0.1 µM).
The inhibition of O=C(CSc1nc2nccnc2c(=O)n1CCc1ccccc1)Nc1nccs1 is reported as -5% (enzyme activity; 10 µM).
For COc1ccc(-c2nc3ccc(C4=NNC(=O)CC4C)cc3[nH]2)cc1 (stereo not shown), the inhibition was 21.5% (enzyme activity; ADP detection; 100 µM).
COc1cc2ncnc(Nc3ccc(Oc4ccccc4)c(C)c3C)c2cc1OC gave an inhibition of 4% (enzyme activity; 1 µM).
For CCCS(=O)(=O)Nc1ccc(F)c(C(=O)c2c[nH]c3ncc(-c4ccc(Cl)cc4)cc23)c1F, the inhibition was less than 20% (enzyme activity; 1 µM).
COc1ccc2c(c1)O[C@H]1c3ccc(OC)cc3OC[C@@H]21 has an inhibition of 32.9% (enzyme activity; ADP detection; 100 µM).
CC/C(=N\NC(=O)NCc1cccc(O)c1)c1ccc(O)c(C)c1O gave an inhibition of 8.6% (enzyme activity; 0.1 µM).
For CC(C)NCC(O)c1ccc(NS(C)(=O)=O)cc1 (stereo not shown), the inhibition was 8.4% (enzyme activity; ADP detection; 100 µM).
For C=CC(=O)Nc1cc(Nc2nccc(Nc3cc(Cl)c(F)cc3C(C)(C)O)n2)c(OC)cc1N1CC[C@@H](N(C)C)C1, the inhibition was 9% (enzyme activity; 1 µM).
